In brackets after ≈: the same amount, converted by molar mass. Activity calls are given as the source filed them. No cut-off for these calls is given here.

The solubility is how much of the substance goes into solution per volume. The low end stands for little dissolved substance, the high end for much dissolved substance. Usually Emax stands for the greatest response seen or fitted, relative to the assay's reference. Usually EC50 stands for the midpoint of the concentration-response curve. Broadly, the Tmax is the time at which the peak concentration occurs. Broadly, the AUC(0-t) is the area under the concentration-time curve up to a stated or last time point. Read a high AUC(0-t) as high exposure. As a reminder, the bioavailability is dose-corrected exposure relative to a reference, in per cent. As usually defined, the Cmax is the maximum level reached in the sampled fluid or tissue. One may read the efflux ratio as the permeability from basolateral to apical divided by that in the opposite direction, in the common usage.

The nature of series [1]: Aqueous solubility of the compound at pH 6.8 by HPLC analysis. Format: physicochemical. An outline of the steps: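 Compound from DMSO stock was added to aqueous buffer at pH 6.8 (JP 15th edition second disintegration fluid) and incubated. Precipitate was removed by filter-plate filtration, and the dissolved compound in the filtrate was quantified by HPLC.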
For series [2], the target named is T1, G-protein coupled receptor 52 (Homo sapiens, UniProt Q9Y2T5). The series can be described thus: Agonist activity at human GPR52 expressed in CHO cells assessed as increase in cAMP level after 30 mins by AlphaScreen assay relative to N-(2-hydroxyethyl)-3-[2-[3-(trifluoromethyl)benzyl]-1-benzofuran-4-yl]benzamide. Format: functional, cell-based. An outline of the steps: (§1)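 CHO cells stably expressing human GPR52 (10,000 cells) were incubated with compound for 30 min at 37°C in HBSS with 5 mM HEPES pH 7.6, 0.5% BSA, 100 μM IBMX and 100 μM Ro20-1724. Anti-cAMP acceptor beads and biotinylated cAMP donor beads were then added, with overnight incubation at room temperature, and AlphaScreen was read. EC50 comes from mean curves (n=2-4) relative to the 50% response of 1 μM of a benzofuran reference agonist. Emax is expressed relative to that reference.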
A general note: Cyclic AMP is a second messenger, typically raised through Gs and lowered through Gi signalling.

The target of series [3] is T1, G-protein coupled receptor 52. The series can be described thus: Agonist activity at human GPR52 expressed in CHO cells assessed as increase in cAMP level after 30 mins by AlphaScreen assay. Format: functional, cell-based. An outline of the steps:
as §1

Series [4] concerns Mus musculus. The series is described as follows: Reversal of methamphetamine-induced hyperlocomotion in ICR mouse at 0.3 mg/kg, po pretreated 60 mins post habituation followed by methamphetamine injection after 60 mins measured for 150 mins. The class given is functional, organism-based. An outline of the steps: (§2)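 Male ICR mice (7-8 weeks) were placed individually in locomotor monitors and habituated for 60 min. Drug was then given p.o. (test agent 10 or 30 mg/kg; haloperidol 0.3 mg/kg). Methamphetamine 2 mg/kg s.c. was injected 60 min later, and activity counts were recorded for 150 min after drug dosing. Data are mean ± S.E.M., n=6-7 per group, analysed by Williams' test against vehicle+MAP.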

The test system of series [5] is Mus musculus. The series can be described thus: Reversal of methamphetamine-induced hyperlocomotion in po dosed ICR mouse pretreated 60 mins post habituation followed by methamphetamine injection after 60 mins measured for 150 mins. The class given is functional, organism-based. An outline of the steps:
as §2

A short description of series [6]: Tmax in ICR mouse at 0.1 mg/kg, iv and 1 mg/kg, po administered as cassette dose by LC-MS/MS analysis. Format: ADME, organism-based. The note with it: in vivo. An outline of the steps:
(§3)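 Male ICR mice (n=3), cassette dosing at 0.1 mg/kg i.v. or 1 mg/kg p.o. Blood was collected and centrifuged to plasma. Plasma was deproteinized and centrifuged, and the supernatant was analysed by LC/MS/MS. AUC covers 0 to 8 h. Values are averages of 3 mice.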

Series [7] relates to Mus musculus. The series can be described thus: Toxicity in ICR mouse assessed as sedation at 10 and 30 mg/kg, po measured over 60 mins. The class given is organism-based. The note with it: in vivo, 1 h.
Series [8] is described as follows: Total clearance in ICR mouse at 0.1 mg/kg, iv and 1 mg/kg, po administered as cassette dose by LC-MS/MS analysis. Particulars: in vivo. Format: ADME, organism-based. An outline of the steps:
as §3

Series [9] can be described thus: Protein binding in mouse plasma at 1 uM. Format: ADME, cell-free. The note with it: read-out: PPB (converted).
A short description of series [10]: AUC (0 to 8 hrs) in ICR mouse at 1 mg/kg, po administered as cassette dose by LC-MS/MS analysis. Format: ADME, organism-based. Particulars: in vivo. The arrangement: time < 8 hr, dose 1 mg/kg, route oral. An outline of the steps:
as §3

The nature of series [11]: Oral bioavailability in ICR mouse at 1 mg/kg administered as cassette dose by LC-MS/MS analysis. Particulars: in vivo. The class given is ADME, organism-based. An outline of the steps: as §3
Series [12] concerns Mus musculus. The series is described as follows: Toxicity in ICR mouse assessed as general malaise at 10 and 30 mg/kg, po measured over 60 mins. Format: organism-based. The note with it: in vivo, 1 h.
The nature of series [13]: Cmax in ICR mouse at 0.1 mg/kg, iv and 1 mg/kg, po administered as cassette dose by LC-MS/MS analysis. Format: ADME, organism-based. The note with it: in vivo. An outline of the steps: as §3
The test system of series [14] is MDR. The series is described as follows: Substrate activity at MDR (unknown origin) assessed as efflux ratio. The class given is ADME. Particulars: human, not told.

T1 sequence (Q9Y2T5 whole entry): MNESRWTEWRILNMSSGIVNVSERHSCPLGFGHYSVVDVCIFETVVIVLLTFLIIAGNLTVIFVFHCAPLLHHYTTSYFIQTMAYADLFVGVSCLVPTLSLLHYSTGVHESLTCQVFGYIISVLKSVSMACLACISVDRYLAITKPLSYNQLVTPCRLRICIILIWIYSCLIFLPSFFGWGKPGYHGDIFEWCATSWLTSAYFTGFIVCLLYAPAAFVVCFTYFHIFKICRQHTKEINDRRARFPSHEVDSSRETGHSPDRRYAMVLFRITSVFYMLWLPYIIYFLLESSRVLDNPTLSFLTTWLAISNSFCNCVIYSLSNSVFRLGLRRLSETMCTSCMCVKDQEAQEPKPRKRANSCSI

`COCCNC(=O)c1c(C)nn(-c2cccc3cc(Cc4cccc(C(F)(F)F)c4)sc23)c1C`: the solubility in series [1] came to 2.9 µg/mL (≈ 5.95 µM). Further, the maximum response (Emax) in series [2] amounted to 104%. For the same compound, the concentration giving a half-maximal response (EC50) in [3] stood at 17 nM.

In series [1], `Cc1c(C(=O)NCCO)c(CO)nn1-c1cccc2cc(Cc3cccc(C(F)(F)F)c3)sc12` came in with a solubility of 18 µg/mL (≈ 36.8 µM). In addition, the Emax in series [2] was found to be 96%. Moreover, the EC50 in series [3] worked out at 146 nM.

With `COCCNC(=O)c1cnn(-c2cccc3cc(Cc4cccc(C(F)(F)F)c4)sc23)c1C`, the solubility in series [1] came to 1.3 µg/mL (≈ 2.75 µM). Moreover, in series [2], the Emax is 84%. The EC50 in series [3] turned out to be 62 nM.

The compound `COCCNC(=O)c1cnn(-c2cccc3cc(Cc4cccc(C(F)(F)F)c4)sc23)c1` yielded a solubility in [1] of less than 0.08 µg/mL. Besides, the Emax in series [2] is 81%. In addition, the EC50 in [3] came to 62 nM.

Regarding `O=C(CCCN1CCC(O)(c2ccc(Cl)cc2)CC1)c1ccc(F)cc1`, in [4], the result was Active.

Compound `COCCNC(=O)c1cn(-c2cccc3cc(Cc4cccc(C(F)(F)F)c4)sc23)nc1C` displayed a solubility in series [1] of less than 0.1 µg/mL. Further, the Emax in [2] was determined as 89%. Further, the EC50 in [3] is 9.6 nM.

In series [1], `Cc1nn(-c2cccc3cc(Cc4cccc(C(F)(F)F)c4)sc23)c(C)c1C(=O)NCCO` had a solubility of 12 µg/mL (≈ 25.3 µM). For the same compound, the Emax in [2] amounted to 110%. For the same compound, in [3], the EC50 was found to be 15 nM.

With `Cc1nn(-c2cccc3cc(Cc4cccc(C(F)(F)F)c4)sc23)c(CO)c1C(=O)NCCO`, the results for the Activity result in [5], in series [7] and in series [12] were “Dose-dependent effect”, “Non-Toxic” and “Non-Toxic”, respectively. Besides, in series [6], the Tmax worked out at 1.7 h. The compound also had a clearance in series [8] of 12.4 mL/min/kg. In series [1], this compound came in with a solubility of 21 µg/mL (≈ 42.9 µM). In series [9], the fraction unbound at 1 µM is 0.02. In series [2], the Emax came to 103%. The compound also gave an AUC(0-t) at 8 h in series [10] of 406 ng·h/mL. The compound further yielded a bioavailability in [11] of 29.9%. Moreover, the highest level in series [13] (Cmax) was 83 ng/mL. Besides, the EC50 in series [3] was found to be 21 nM. Also, in [14], the efflux ratio worked out at 1.7.

Take `Cc1nn(-c2cccc3cc(Cc4cccc(C(F)(F)F)c4)sc23)cc1C(=O)NCCO`: the solubility in series [1] was less than 0.1 µg/mL. Further, the Emax in [2] amounted to 102%. The EC50 in series [3] stood at 5.2 nM.

The compound `Cn1nc(-c2cccc3cc(Cc4cccc(C(F)(F)F)c4)sc23)cc1C(=O)NCCO` gave a solubility in series [1] of less than 0.08 µg/mL. Moreover, the Emax in series [2] stood at 110%. Besides, in series [3], the EC50 was 45 nM.

In the case of `O=C(NCCO)c1cnn(-c2cccc3cc(Cc4cccc(C(F)(F)F)c4)sc23)c1`, in series [1], the solubility is less than 0.09 µg/mL. Also, the Emax in series [2] was found to be 73%. Moreover, the EC50 in series [3] was determined as 87 nM.
